{"data": "Experimental data gathered from unrelated publications", "organism": "Severe acute respiratory syndrome coronavirus 2"}
{"SMILES": "O=C(Nc1ccccc1F)c1cc2c(=O)n3ccccc3nc2n1Cc1ccccc1", "test": "viral replication", "system": "Vero", "conditions": "1 µM", "inhibition": "92.3%"}
{"SMILES": "O=C(O[C@@H]1Cc2c(O)cc(O)cc2O[C@@H]1c1cc(O)c(O)c(O)c1)c1cc(O)c(O)c(O)c1", "test": "cytopathic effect, inhibitor", "system": "Vero C1008", "conditions": "6.25 µM", "inhibition": "0%"}
{"SMILES": "CC1=C(C/C=C(\\C)CC/C=C(\\C)Cc2ccc(F)c3ccccc23)C(=O)c2ccccc2C1=O", "test": "viral replication, inhibitor", "system": "VeroE6/TMPRSS2", "conditions": "100 µM, 72 h", "inhibition": "43%"}
{"SMILES": "Oc1c(Cl)cc(Cl)c2cccnc12", "test": "viral replication, inhibitor", "system": "Vero C1008", "conditions": "30 µM", "inhibition": "89.8%"}
{"SMILES": "C=C1C[C@H]2[C@@](C)(C(=O)C(O)=C3C(C)(C)C(=O)CC[C@@]32C)[C@@H]2C(=O)O[C@@](C)(C(=O)OC)C(=O)[C@@]12C", "test": "viral replication, inhibitor", "system": "Calu-3", "conditions": "50 µM", "inhibition": "82.1%"}
{"SMILES": "NCC[C@H](O)C(=O)N[C@@H]1C[C@H](N)[C@@H](O[C@H]2O[C@H](CN)[C@@H](O)[C@H](O)[C@H]2O)[C@H](O)[C@H]1O[C@H]1O[C@H](CO)[C@@H](O)[C@H](N)[C@H]1O", "test": "viral replication", "system": "Vero C1008", "conditions": "50 µM", "inhibition": "3%"}
{"SMILES": "C=C(C)[C@]12C[C@@H](C)[C@@]34O[C@](Cc5ccccc5)(O[C@@H]1[C@@H]3C=C(COC(=O)Cc1ccc(O)c(OC)c1)C[C@]1(O)C(=O)C(C)=C[C@@H]41)O2", "test": "viral replication, inhibitor", "system": "Vero C1008", "conditions": "1 µM", "inhibition": "53.2%"}
{"SMILES": "[H]/N=C(/N)SCCCn1cc(C2=C(c3cn(C)c4ccccc34)C(=O)NC2=O)c2ccccc21", "test": "viral replication", "system": "Vero C1008", "conditions": "50 µM", "inhibition": "15%"}
{"SMILES": "CCC(CC)COC(=O)[C@H](C)N[P@](=O)(OC[C@H]1O[C@@](C#N)(c2ccc3c(N)ncnn23)[C@H](O)[C@@H]1O)Oc1ccccc1", "test": "viral replication", "system": "Vero", "conditions": "1 nM", "inhibition": "14.8%"}
{"SMILES": "CC(C)=CCC[C@](C)(O)[C@H]1CC[C@]2(C)[C@@H]1CC[C@@H]1[C@@]3(C)CCC(=O)C(C)(C)[C@@H]3CC[C@]12C", "test": "viral replication, inhibitor", "system": "Calu-3", "conditions": "50 µM", "inhibition": "99.5%"}
{"SMILES": "Cc1cccn2c(=O)c3cc(C(=O)Nc4ccc(N(C)C)cc4)n(C)c3nc12", "test": "viral replication", "system": "Vero", "conditions": "10 µM", "inhibition": "94.2%"}
{"SMILES": "CCC(CC)COC(=O)[C@H](C)N[P@](=O)(OC[C@H]1O[C@@](C#N)(c2ccc3c(N)ncnn23)[C@H](O)[C@@H]1O)Oc1ccccc1", "test": "viral replication, inhibitor", "system": "Vero C1008", "conditions": "0.8 µM", "inhibition": "20%"}
{"SMILES": "CC1=C(C/C=C(\\C)CC/C=C(\\C)Cc2cccc3ccccc23)C(=O)c2ccccc2C1=O", "test": "viral replication, inhibitor", "system": "VeroE6/TMPRSS2", "conditions": "100 µM, 72 h", "inhibition": "48%"}
{"SMILES": "CC(=O)c1cccc(NC(=O)c2cc3c(=O)n4ccccc4nc3n2C)c1", "test": "viral replication", "system": "Vero", "conditions": "10 µM", "inhibition": "96.4%"}
{"SMILES": "CC1CCC2c3c(c4ccccc4n3Cc3ccccc3)CCN2C1 (stereo not shown)", "test": "viral replication, inhibitor", "system": "Vero C1008", "conditions": "1 µM", "inhibition": "54.3%"}
{"SMILES": "CC1=C(C/C=C(\\C)CC/C=C(\\C)Cc2cccc(C(C)C)c2)C(=O)c2ccccc2C1=O", "test": "viral replication, inhibitor", "system": "VeroE6/TMPRSS2", "conditions": "100 µM, 72 h", "inhibition": "48%"}
{"SMILES": "Br.CN=c1nc(-c2ccc(OC)c(OC)c2)n(-c2ccc(F)cc2)s1", "test": "viral replication, inhibitor, qPCR", "system": "Vero C1008", "conditions": "50 µM, 24 h", "inhibition": "35.6%"}
{"SMILES": "CC[C@H](C)[C@@H]1NC(=O)[C@@H](C)NC(=O)[C@H](C(C)C)NC(=O)C[C@H](/C=C/c2ccccc2)OC(=O)[C@H](C(C)C)NC1=O", "test": "viral replication, inhibitor", "system": "Calu-3", "conditions": "50 µM", "inhibition": "3.01%"}
{"SMILES": "Cc1ccc(NC(=O)c2cc3c(=O)n4cccc(C)c4nc3n2C)cc1Cl", "test": "viral replication", "system": "Vero", "conditions": "1 µM", "inhibition": "87.3%"}
{"SMILES": "COc1c2ccoc2c(OCC=C(C)C)c2oc(=O)ccc12", "test": "viral replication, inhibitor", "system": "Calu-3", "conditions": "50 µM", "inhibition": "96%"}
{"SMILES": "Cn1c(C(=O)Nc2ccc3c(c2)OCCO3)cc2c(=O)n3ccccc3nc21", "test": "viral replication", "system": "Vero", "conditions": "10 nM", "inhibition": "8%"}
{"SMILES": "O=C(O)C1=CC(=C(c2ccc(O)c(C(=O)O)c2)c2ccc(O)c(C(=O)O)c2)C=CC1=O", "test": "viral replication", "system": "Vero C1008", "conditions": "50 µM", "inhibition": "80%"}
{"SMILES": "COc1ccc(C[C@@H]2c3cc(Oc4cc(C[C@@H]5c6cc(O)c(OC)cc6CCN5C)ccc4O)c(OC)cc3CCN2C)cc1", "test": "cytopathic effect", "system": "Vero C1008", "conditions": "3.125 µM", "inhibition": "0%"}
{"SMILES": "O=c1[nH]c(=O)n([C@@H]2O[C@H](CO)[C@@H](O)[C@@H]2O)cc1/C=C/Br", "test": "viral replication, inhibitor", "system": "Vero C1008", "conditions": "1 µM", "inhibition": "52.6%"}
{"SMILES": "OC[C@H]1O[C@@H](O[C@@H]2[C@@H](CO)OC(O)(CO)[C@H]2O)[C@H](O)[C@@H](O)[C@H]1O (mixture of isomers)", "test": "viral replication", "system": "Vero C1008", "conditions": "50 µM", "inhibition": "3%"}
{"SMILES": "Cn1c(C(=O)Nc2ccc(Cl)cc2)cc2c(=O)n3ccccc3nc21", "test": "viral replication", "system": "Vero", "conditions": "0.1 µM", "inhibition": "37.7%"}
{"SMILES": "CCCc1c(C(C)C)cc(C(C)C)c(C(C)O)c1-c1ccc(F)cc1 (stereo not shown)", "test": "viral replication, inhibitor", "system": "Vero C1008", "conditions": "1 µM", "inhibition": "52.8%"}
{"SMILES": "CC(C)=CCc1c(O)ccc(C(=O)/C=C/c2ccc(O)cc2)c1O", "test": "cytopathic effect", "system": "Vero C1008", "conditions": "25 µM", "inhibition": "0%"}
{"SMILES": "COc1cc(F)cc2c1-c1ccc(F)cc1C21NC(=O)NC1=O (stereo not shown)", "test": "viral replication, inhibitor", "system": "Vero C1008", "conditions": "1 µM", "inhibition": "52%"}
{"SMILES": "C=C[C@@](C)(/C=C/c1ccc(O)cc1)CCC=C(C)C", "test": "cytopathic effect", "system": "Vero C1008", "conditions": "50 µM", "inhibition": "0%"}
{"SMILES": "CC1=C(/C=C/C(C)=C/C=C/C(C)=C/C(=O)O)C(C)(C)CCC1", "test": "viral replication, inhibitor", "system": "Vero C1008", "conditions": "1 µM", "inhibition": "42.1%"}
{"SMILES": "O=C(/C=C/c1ccc(O)c(O)c1/C=C/c1ccc(O)c(O)c1)O[C@H](Cc1ccc(O)c(O)c1)C(=O)O", "test": "cytopathic effect", "system": "Vero C1008", "conditions": "6.25 µM", "inhibition": "0%"}
{"SMILES": "CCCc1nc2ccc(N(CCC)C(=O)c3ccccc3)cc2c(=O)n1Cc1ccc(-c2ccccc2-c2nnn[nH]2)cc1", "test": "viral replication, inhibitor", "system": "Vero C1008", "conditions": "1 µM", "inhibition": "54.3%"}
{"SMILES": "C[C@@H]1O[C@@H](O[C@H]2[C@H](O[C@H]3CC[C@]4(C)[C@H]5CC=C6[C@@H]7CC(C)(C)CC[C@]7(C(=O)OCc7ccccc7)CC[C@@]6(C)[C@]5(C)CC[C@H]4C3(C)C)O[C@H](CO)[C@@H](O[C@@H]3O[C@@H](C)[C@H](O)[C@@H](O)[C@H]3O)[C@@H]2O)[C@H](O)[C@H](O)[C@H]1O", "test": "viral replication", "system": "293T/ACE2", "conditions": "20 µM", "inhibition": "83.6%"}
